How the values were obtained:
[1] = molecular target: T1, Adenosine receptor A3 (Homo sapiens) (UniProt P0DMS8); assay: Ability to displace the binding of [3H]-MRE 3008-F20 to the ligand binding site of CHO:hA3 (human Adenosine receptor) at concentration of 10 uM
T1 sequence (whole entry): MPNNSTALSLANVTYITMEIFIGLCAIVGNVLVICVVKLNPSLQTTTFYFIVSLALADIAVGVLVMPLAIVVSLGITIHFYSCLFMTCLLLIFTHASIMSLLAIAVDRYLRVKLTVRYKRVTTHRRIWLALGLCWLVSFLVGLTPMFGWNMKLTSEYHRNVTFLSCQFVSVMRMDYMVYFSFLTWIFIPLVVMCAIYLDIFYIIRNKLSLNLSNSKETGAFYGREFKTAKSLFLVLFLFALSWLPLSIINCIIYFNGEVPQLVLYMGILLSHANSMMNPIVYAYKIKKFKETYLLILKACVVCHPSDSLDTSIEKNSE
Summary of the method: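 Assays used 2 nM [3H]MRE 3008F20 on CHO:hA3 membranes (100 µg protein, ADA-treated) for 150 min at 4 °C, in Tris-HCl with MgCl2 and 1 mM EDTA, pH 7.4, with compound from DMSO (1% final). Bound ligand was separated by filtration. Results are % displacement by 10 µM compound, ±STD, n = 3.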

[2] = molecular target: T2, Adenosine receptor A1 (Homo sapiens) (UniProt P30542); assay: Percent change in cAMP content of CHO (Chinese hamster ovary) cells expressing human Adenosine A1 receptor at 0.01 uM; assay type: functional, cell-based
T2 sequence (whole entry): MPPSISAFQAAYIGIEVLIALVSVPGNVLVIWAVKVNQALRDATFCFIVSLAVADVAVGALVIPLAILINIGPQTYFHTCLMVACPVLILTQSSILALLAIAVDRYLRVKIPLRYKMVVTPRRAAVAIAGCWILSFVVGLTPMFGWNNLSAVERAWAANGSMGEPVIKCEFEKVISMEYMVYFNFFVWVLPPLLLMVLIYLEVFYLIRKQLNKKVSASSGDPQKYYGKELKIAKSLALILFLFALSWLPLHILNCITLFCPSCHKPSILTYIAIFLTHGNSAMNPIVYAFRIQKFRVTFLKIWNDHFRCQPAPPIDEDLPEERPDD
Summary of the method: (§1)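 CHO cells stably expressing human A1 receptor (~8000 fmol/mg protein) were grown in Ham's F-12 with 10% FBS and G-418 for 48 h to confluence. HCl (50 mM final) stopped the reaction, and cAMP was measured by radioimmunoassay. Values are % change versus no-compound control, mean ± SEM of six experiments.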

[3] = molecular target: T2, Adenosine receptor A1 (Homo sapiens); assay: Percent change in cAMP content of CHO (Chinese hamster ovary) cells expressing human Adenosine A1 receptor at 0.1 uM; assay type: functional, cell-based; summary of the method: as §1
[4] = molecular target: T2, Adenosine receptor A1 (Homo sapiens); assay: Percent change in cAMP content of CHO (Chinese hamster ovary) cells expressing human Adenosine A1 receptor at 1 uM; assay type: functional, cell-based; summary of the method: as §1
[5] = molecular target: T2, Adenosine receptor A1 (Homo sapiens); assay: Percent change in cAMP content of CHO (Chinese hamster ovary) cells expressing human Adenosine A1 receptor at 10 uM; assay type: functional, cell-based; summary of the method: as §1
[6] = molecular target: T2, Adenosine receptor A1 (Homo sapiens); assay: Dissociation rate of [3H]CCPA from Adenosine A1 receptor expressing CHO cells at 10 uM as percent t1/2; assay type: cell-based
Summary of the method: (§2)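 [3H]CCPA was bound to ADA-treated CHO:hA1 membranes in 50 mM Tris-HCl pH 7.4 at 25 °C. Dissociation was started by adding R-PIA (1 µM) with test agent (10 µM), and specific binding was measured 2–180 min afterwards. Kinetic fits gave t1/2 and K-1, expressed as % change from control. Values are the mean of three experiments.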

[7] = molecular target: Adenosine receptor A2a (Homo sapiens) (UniProt P29274); assay: Ability to displace the binding of [3H]-ZM 241385, to the ligand binding site of CHO:hA2A (human Adenosine A2A receptor) at concentration of 10 uM
Chain of Adenosine receptor A2a (Homo sapiens) (P29274 whole entry): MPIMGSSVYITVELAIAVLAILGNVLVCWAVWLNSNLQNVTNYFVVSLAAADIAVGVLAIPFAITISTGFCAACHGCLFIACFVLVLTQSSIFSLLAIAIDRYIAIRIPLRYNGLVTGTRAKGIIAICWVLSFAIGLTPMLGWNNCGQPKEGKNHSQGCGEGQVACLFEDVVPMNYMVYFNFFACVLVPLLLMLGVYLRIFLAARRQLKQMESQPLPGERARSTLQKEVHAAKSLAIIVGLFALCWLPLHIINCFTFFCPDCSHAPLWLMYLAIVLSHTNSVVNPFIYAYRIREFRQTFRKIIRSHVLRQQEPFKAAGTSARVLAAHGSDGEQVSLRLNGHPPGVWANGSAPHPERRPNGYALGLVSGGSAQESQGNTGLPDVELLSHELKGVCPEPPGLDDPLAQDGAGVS
Summary of the method: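 CHO:hA2A membranes (100 µg protein, ADA-treated) were incubated with 2 nM [3H]ZM 241385 in Tris-HCl with MgCl2, pH 7.4, for 60 min at 4 °C, with compound from DMSO (1% final). Nonspecific binding was taken with 1 µM ZM241385. After filtration, results are % displacement by 10 µM compound, ±STD, n = 3.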

[8] = molecular target: T2, Adenosine receptor A1 (Homo sapiens); assay: Dissociation of [3H]CCPA from Adenosine A1 receptor in CHO cells at 10 uM as percent K-1; assay type: cell-based; summary of the method: as §2
[9] = molecular target: T2, Adenosine receptor A1 (Homo sapiens); assay: Ability to displace the binding of [3H]DPCPX to the ligand binding site of CHO:hA1 (human Adenosine A1 receptor) at concentration of 10 uM
Summary of the method: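 Membranes came from hypotonic lysis of CHO:hA1 cells, a 100 000g pellet and ADA 2 U/mL treatment for 30 min at 37 °C. Membranes (100 µg protein) were incubated with 1 nM [3H]DPCPX in Tris-HCl pH 7.4 for 150 min at 25 °C, with compound added from DMSO (1% final). Nonspecific binding was taken with 1 µM DPCPX, and bound ligand was separated on GF/B filters.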

[10] = molecular target: T2, Adenosine receptor A1 (Homo sapiens); assay: Percent change in cAMP in CHO cells expressing human Adenosine A1 receptor at 1 uM; assay type: functional, cell-based; summary of the method: as §1

Row | Structure (SMILES) | inhibition [1] | Change [2] | Change [3] | Change [4] | Change [5] | T1/2 increase [6] | inhibition [7] | K-1 decrease [8] | inhibition [9] | Change [10]
1 | Cc1sc(N)c(C(=O)c2cccc3ccccc23)c1C | 18% | -0.6% | -3% | – | -45% | 85% | -0% | 46% | -0% | 6%
2 | Nc1sc2c(c1C(=O)c1ccc3ccccc3c1)CCC2 | 54% | -19% | -14% | -15% | -51% | 42% | -0% | 29% | 14.5% | –
3 | Cc1sc(N)c(C(=O)c2cccc(C(F)(F)F)c2)c1C | 21% | -1% | -7% | -13% | -50% | 43% | -0% | 30% | -0% | –
4 | Nc1sc2c(c1C(=O)c1ccc(Cl)c3ccccc13)CCCC2 | 30.5% | -11% | 3% | -25% | -44% | 36% | -0% | 27% | 4.8% | –
5 | Cc1cc(C(=O)c2c(N)sc3c2CCC3)cc2ccccc12 | -0% | -0% | -7% | -13% | -34% | – | -0% | – | 6% | –
6 | Nc1sc2c(c1C(=O)c1ccc(Br)c3ccccc13)CCCC2 | 48.5% | -6% | -10% | -29% | -72% | 43% | 3% | 30% | 12% | –
7 | Nc1sc2c(c1C(=O)c1ccc3ccccc3c1)CCCC2 | -0% | -13% | -24% | -28% | -42% | 10% | -0% | 9% | 3.3% | –
8 | Nc1sc2c(c1C(=O)c1ccc(I)c3ccccc13)CCCC2 | 48% | -3% | -4% | -24% | -67% | 60% | 3% | 38% | 15.3% | –

Now from value to compound:

Row | inhibition [1] | Change [2] | Change [3] | Change [4] | Change [5] | T1/2 increase [6] | inhibition [7] | K-1 decrease [8] | inhibition [9] | Change [10] | Structure (SMILES)
9 | -0% | -0.6% | -6% | -29% | -60% | -0% | -0% | -0% | 8% | – | Nc1sc2c(c1C(=O)c1cccc3ccccc13)CCC2
10 | -0% | -6% | -8% | -22% | -75% | 41% | -0% | 29% | 3.3% | – | Nc1sc2c(c1C(=O)c1ccc(I)c3ccccc13)CCC2
11 | -0% | -10% | 15% | -27% | -55% | 43% | -0% | 30% | -0% | – | Nc1sc2c(c1C(=O)c1ccc(Cl)c3ccccc13)CCC2
12 | 34.5% | -11% | -15% | -22% | -52% | 29% | -0% | 23% | 2% | – | Nc1sc2c(c1C(=O)c1cccc3ccccc13)CCCC2
13 | 22% | 3% | 19% | -14% | -67% | 4% | -0% | 4% | -0% | – | Nc1sc2c(c1C(=O)c1ccc(Br)c3ccccc13)CCC2

— ChEMBL document CHEMBL1145774, “Synthesis and biological effects of novel 2-amino-3-naphthoylthiophenes as allosteric enhancers of the A1 adenosine receptor” (J Med Chem, 2003)
